In brackets after ≈: the same amount, converted by molar mass. Activity calls are given as the source filed them. The rule behind the calls is not given here.
What was measured:
Poliovirus 2 [1] = assay: Compound tested in vitro for anti-picornavirus activity against Poliovirus type-2; NA=Not Active; format: functional, organism-based
Outline: (§1)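 Plaque-reduction assay on day-old HeLa (Ohio) monolayers at 90% confluence, infected with polio-2 at ca. 80 pfu/well. Adsorption was at least 1 h at 37 °C in 2% CO2. Cells were then overlaid in duplicate with drug in M-199/calf serum/agarose (Me2SO stock at 10 mg/mL, twofold dilutions) and held 3 days. Plaques were fixed with formaldehyde, stained with crystal violet and counted. MIC is the concentration giving 50% plaque reduction.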

[2] = Maximum testable level of compound was evaluated; format: functional
Outline: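 In the HeLa (Ohio) plaque-overlay system, Me2SO-solubilized compound was twofold serially diluted into the agarose overlay. Uninfected cell controls were run alongside and cells were stained with crystal violet after 3 days. The maximum testable level was taken as the concentration below which no cytotoxic effects were seen.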

rhinovirus A2 [3] = assay: (§2) In vitro anti-picornavirus activity against Rhinovirus type-2.; format: functional; conditions: Rhinovirus A
Outline: (§3)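 HeLa (Ohio) monolayers (day-old, 90%) were infected at about 80 pfu/well and adsorbed at least 1 h at 33 °C in 2% CO2. After 3 days at 33 °C they were fixed with formaldehyde and stained with crystal violet. MIC was the concentration giving 50% fewer plaques.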

Poliovirus 2 [4] = assay: In vitro for anti-picornavirus activity against Poliovirus type-2; Not Active.; format: functional, organism-based; outline: as §1
rhinovirus A2 [5] = assay: as §2; format: functional; conditions: Rhinovirus A; remark: listed apart in the source
Outline: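 HeLa (Ohio) monolayers (day-old, 90%) were infected at about 80 pfu/well and adsorbed at least 1 h at 33 °C in 2% CO2. After 3 days at 33 °C they were fixed with formaldehyde and stained with crystal violet.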

Poliovirus 2 [6] = assay: In vitro anti-picornavirus activity against Poliovirus type-2.; format: functional; conditions: Enterovirus C
rhinovirus A2 [7] = assay: In vitro anti-picornavirus activity against Rhinovirus type-2; Not Active.; format: functional, organism-based; outline: as §3
Poliovirus 2 [8] = assay: Compound tested in vitro for anti-picornavirus activity against Poliovirus type-2; format: functional; conditions: Enterovirus C; outline: as §1
Poliovirus 2 [9] = assay: Compound tested in vitro for anti-picornavirus activity against Poliovirus type-2; NA=Not Active.; format: functional, organism-based; outline: as §1

Row | Compound | MTL [2] [µg/mL] | MIC (rhinovirus A2 [3]) [µg/mL] | MIC (rhinovirus A2 [5]) [µg/mL] | MIC (Poliovirus 2 [6]) [µg/mL] | other results
1 | CCc1noc(CC)c1CCCCCCOc1ccc(F)cc1Cl | 12.5 | 3.1 (≈ 8.76 µM) |  |  | MIC (Poliovirus 2 [1]): inactive
2 | CCCOC(=O)c1ccc(OCCCCCCCc2cc(C)no2)cc1 | 25 |  | 0.07 (≈ 0.195 µM) |  | MIC (Poliovirus 2 [4]): inactive
3 | CCc1noc(CC)c1CCCCCCOc1ccc(OC)cc1[N+](=O)[O-] | 6 |  | 0.3 (≈ 0.797 µM) | 1.5 (≈ 3.98 µM) | 
4 | CCc1noc(CC)c1CCCCCCOc1ccc(OC)cc1Br | 6 | 0.4 (≈ 0.975 µM) |  |  | MIC (Poliovirus 2 [1]): inactive
5 | CCc1noc(CC)c1CCCCCCOc1ccccc1F | 6.2 | 3.1 (≈ 9.71 µM) |  |  | MIC (Poliovirus 2 [1]): inactive
6 | CCc1noc(CC)c1CCCCCCOc1ccc(C(=O)O)cc1 | 3.1 |  |  |  | MIC (Poliovirus 2 [1]): inactive; MIC (rhinovirus A2 [7]): inactive
7 | CCc1noc(CC)c1CCCCCCOc1ccc(OC)cc1C(=O)O | 12.5 |  |  |  | MIC (Poliovirus 2 [1]): inactive; MIC (rhinovirus A2 [7]): inactive
8 | Cc1cc(CCCCCCCOc2ccc([N+](=O)[O-])cc2)on1 | 1.6 |  |  | 1.5 (≈ 4.71 µM) | MIC (rhinovirus A2 [7]): inactive
9 | CCc1noc(CC)c1CCCCCCOc1ccc(C(=O)OC)cc1Br | 12.5 | 0.4 (≈ 0.912 µM) |  |  | MIC (Poliovirus 2 [8]): 2.2 µg/mL (≈ 5.02 µM)
10 | Cc1cc(CCCCCCCOc2ccc(C(N)=O)cc2)on1 | 12.5 |  |  |  | MIC (rhinovirus A2 [7]): inactive; MIC (Poliovirus 2 [4]): inactive
11 | CCOC(=O)c1ccc(OCCCCCCc2c(CC)noc2CC)cc1 | 6.2 | 0.1 (≈ 0.268 µM) |  |  | MIC (Poliovirus 2 [8]): 0.5 µg/mL (≈ 1.34 µM)
12 | CCc1noc(CC)c1CCCCCCOc1ccc(C(=O)OC)cc1Cl | 1.6 | 0.4 (≈ 1.02 µM) |  |  | MIC (Poliovirus 2 [8]): 0.61 µg/mL (≈ 1.55 µM)
13 | CCc1noc(CC)c1CCCCCCOc1ccc2c(c1)OCO2 | 6.2 |  |  |  | MIC (Poliovirus 2 [1]): inactive; MIC (rhinovirus A2 [7]): inactive
14 | COC(=O)c1ccc(OCCCCCCCc2cc(C)no2)cc1 | 6.2 |  | 3 (≈ 9.05 µM) | 0.4 (≈ 1.21 µM) | 
15 | CC(=O)c1ccc(OCCCCCCCc2cc(C)no2)cc1 | 12.5 |  | 1.6 (≈ 5.07 µM) | 0.01 (≈ 0.0317 µM) | 
16 | CCc1noc(CC)c1CCCCCCOc1cccc(I)c1 | 12.5 | 6.3 (≈ 14.7 µM) |  |  | MIC (Poliovirus 2 [1]): inactive
17 | CCc1noc(CC)c1CCCCCCOc1ccccc1C(F)(F)F | 6.2 | 3.1 (≈ 8.39 µM) |  |  | MIC (Poliovirus 2 [1]): inactive
18 | CCOC(=O)c1ccc(OCCCCCc2cc(C)no2)cc1 | 12.5 | 0.015 (≈ 0.0473 µM) |  |  | MIC (Poliovirus 2 [8]): 0.6 µg/mL (≈ 1.89 µM)
19 | Cc1ccc(OCCCCCCCc2cc(C)no2)c(Cl)c1 | 6.2 |  | 1.2 (≈ 3.73 µM) | 0.8 (≈ 2.49 µM) | 
20 | Cc1cc(CCCCCCCOc2ccc(OC(C)C)cc2)on1 | 12.5 |  | 0.7 (≈ 2.11 µM) | 0.1 (≈ 0.302 µM) | 
21 | Cc1cc(CCCCCCCOc2ccccc2)on1 | 6.2 |  | 1.2 (≈ 4.39 µM) | 1.7 (≈ 6.22 µM) | 
22 | CCc1noc(CC)c1CCCCCCOc1ccc(OC)cc1Cl | 12 | 0.8 (≈ 2.19 µM) |  |  | MIC (Poliovirus 2 [9]): inactive
23 | CCOC(=O)c1cccc(OCCCCCCCc2cc(C)no2)c1 | 12.5 |  | 1.6 (≈ 4.63 µM) |  | MIC (Poliovirus 2 [4]): inactive
24 | CCOC(=O)c1ccc(OCCCCCCCCc2c(CC)noc2CC)cc1 | 12.5 |  | 0.4 (≈ 0.996 µM) |  | MIC (Poliovirus 2 [4]): inactive

Row | Compound | MTL [2] [µg/mL] | MIC (rhinovirus A2 [3]) [µg/mL] | MIC (rhinovirus A2 [5]) [µg/mL] | MIC (Poliovirus 2 [6]) [µg/mL] | other results
25 | COc1ccc(OCCCCCCCCc2cc(C)no2)c(Cl)c1 | 12.5 |  | 0.16 (≈ 0.455 µM) | 0.65 (≈ 1.85 µM) | 
26 | CCC(=O)c1ccc(OCCCCCCCc2cc(C)no2)cc1 | 6.2 |  | 1.7 (≈ 5.16 µM) | 0.4 (≈ 1.21 µM) | 
27 | Cc1cc(CCCCCCCOc2ccc(C(=O)NN)cc2)on1 | 12.5 |  | 0.64 (≈ 1.93 µM) |  | MIC (Poliovirus 2 [4]): inactive
28 | CCc1noc(CC)c1CCCCCCOc1ccc(SC)cc1 | 12.5 |  |  |  | MIC (Poliovirus 2 [8]): 0.6 µg/mL (≈ 1.73 µM); MIC (rhinovirus A2 [7]): inactive
29 | COc1ccc(OCCCCCc2cc(C)no2)c(Cl)c1 | 12.5 | 0.4 (≈ 1.29 µM) |  |  | MIC (Poliovirus 2 [8]): 0.2 µg/mL (≈ 0.646 µM)
30 | CCOC(=O)c1ccc(OCCCCCCCc2cc(C)no2)cc1 | 2.5 |  | 0.025 (≈ 0.0724 µM) | 0.8 (≈ 2.32 µM) | 
31 | CCc1noc(CC)c1CCCCCCOc1c(Cl)cccc1Cl | 12 | 1.6 (≈ 4.32 µM) |  |  | MIC (Poliovirus 2 [8]): 5.9 µg/mL (≈ 15.9 µM)
32 | CCOC(=O)c1ccc(OCCCCc2cc(C)no2)cc1 | 6.2 | 3.1 (≈ 10.2 µM) |  |  | MIC (Poliovirus 2 [1]): inactive
33 | CCOC(=O)c1ccc(OCCCCCCc2cc(C)no2)cc1 | 12.5 | 0.01 (≈ 0.0302 µM) |  |  | MIC (Poliovirus 2 [8]): 0.8 µg/mL (≈ 2.41 µM)
34 | CCc1noc(CC)c1CCCCCCOc1c(OC)cccc1OC | 6.2 | 3.1 (≈ 8.58 µM) |  |  | MIC (Poliovirus 2 [1]): inactive
35 | Cc1cc(CCCCCCCOc2ccc(OCc3ccccc3)cc2)on1 | 12.5 |  |  |  | MIC (rhinovirus A2 [7]): inactive
36 | Cc1cc(CCCCCCCOc2ccc(Cl)cc2)on1 | 3.1 |  | 1.5 (≈ 4.87 µM) | 0.3 (≈ 0.975 µM) | 
37 | Cc1cc(CCCCCCCOc2ccc(C(C)C)cc2)on1 | 12.5 |  | 1 (≈ 3.17 µM) | 0.04 (≈ 0.127 µM) | 
38 | CCOC(=O)c1ccc(OCCCCCCCc2c(CC)noc2CC)cc1 | 12 |  | 0.05 (≈ 0.129 µM) | 0.4 (≈ 1.03 µM) | 
39 | Cc1cc(CCCCCCCOc2ccc(C(=O)OC(C)C)cc2)on1 | 12.5 |  | 0.2 (≈ 0.556 µM) | 0.9 (≈ 2.5 µM) | 
40 | CCc1noc(CC)c1CCCCCCOc1ccc(OC)cc1C(=O)OC | 12 |  |  |  | MIC (Poliovirus 2 [8]): 2.9 µg/mL (≈ 7.45 µM); MIC (rhinovirus A2 [7]): inactive
41 | CCc1noc(CC)c1CCCCCCOc1ccc(O)cc1 | 25 |  |  |  | MIC (Poliovirus 2 [1]): inactive; MIC (rhinovirus A2 [7]): inactive
42 | CCOC(=O)c1ccc(OCCCCCCCCc2cc(C)no2)cc1 | 12.5 |  | 0.05 (≈ 0.139 µM) |  | MIC (Poliovirus 2 [4]): inactive
43 | CCc1noc(CC)c1CCCCCCOc1ccc(Br)cc1 | 6 |  |  |  | MIC (Poliovirus 2 [1]): inactive; MIC (rhinovirus A2 [7]): inactive
44 | Cc1cc(CCCCCCCOc2ccc(C(=O)N(C)C)cc2)on1 | 3.1 |  |  | 2.5 (≈ 7.26 µM) | MIC (rhinovirus A2 [7]): inactive
45 | Cc1cc(CCCCCCCOc2ccc(C(=O)OC(C)(C)C)cc2)on1 | 2.5 |  | 6.2 (≈ 16.6 µM) | 1.2 (≈ 3.21 µM) | 
46 | COc1ccc(OCCCCCCCc2cc(C)no2)c([N+](=O)[O-])c1 | 3.1 |  | 0.3 (≈ 0.861 µM) | 0.2 (≈ 0.574 µM) | 
47 | CCc1noc(CC)c1CCCCCCOc1ccc(OC)cc1 | 6.2 | 3.1 (≈ 9.35 µM) |  |  | MIC (Poliovirus 2 [1]): inactive
48 | COc1ccc(OCCCCCCc2cc(C)no2)c(Cl)c1 | 12.5 | 0.8 (≈ 2.47 µM) |  |  | MIC (Poliovirus 2 [8]): 0.3 µg/mL (≈ 0.926 µM)
